Here are results for 3 molecules from publication PMC2909692 (Nuclear medicine and biology, 2010).

“And” between values parts separate entries of the source, which are not always exact repeats. Equal values may be shown once. Read-outs that look alike come from different tables or passages of the source.

The target in series [1] is dopamine transporter (DAT) (Rattus norvegicus, UniProt P23977). Description: quantitative in vitro autoradiography with [125I]IPT on rat brain sections. The series is classed as binding. Put shortly: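 Brains from lesioned rats were frozen in OCT, and 20 μm coronal cryosections were desiccated 2 hrs at 4 °C, then stored at −70 °C. Sections were preincubated 20 min at room temperature in 50 mM Na2HPO4/0.32 M sucrose pH 7.4, then incubated 2 hrs with [125I]IPT (13-19 Bq/μL). Rinses: cold buffer 2 × 30 min, then cold water. Film exposure was 24 hrs with 125I homogenate standards (0.04-1.48 kBq/mg). Change = ((R−CB)−(L−CB))/(R−CB)×100, averaged over sections.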

Series [2] deals with VMAT2 (Rattus norvegicus, UniProt Q01827). The series can be described thus: small animal PET imaging with [18F]AV-133 in 6-OHDA unilateral lesioned rats. The format is in vivo. Put shortly: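 Male Sprague Dawley rats with a unilateral left 6-OHDA lesion passed an apomorphine rotation check (0.05 mg/kg s.c., day 21). Under 1.5-2.5% isoflurane, each received [18F]AV-133 (50-57 MBq) by tail vein and was imaged dynamically for 4 hrs (5 min frames, then 15 min frames). ROI analysis on reconstructed images gave % change = ((R striatum − cerebellum) − (L striatum − cerebellum))/(R striatum − cerebellum) × 100.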

The target of series [3] is T1, SERT (Rattus norvegicus, UniProt P31652). Description: regional brain biodistribution of [18F]FPBM in PCA-treated and control rats. The format is in vivo. The settings on record: 60 min, n = 6. In short, it runs like this: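 Male Sprague Dawley rats (12, split into two groups) received PCA 5 mg/kg i.p. or saline daily for 2 consecutive days. Six days later they were given [18F]FPBM i.v. and killed under isoflurane 60 min post-injection. Radioactivity distribution was measured in brain regions only, not peripheral organs.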

For series [4] the following is noted: normal rats, ref [23]-[25], cited from earlier work.
The target of series [5] is serotonin transporter (SERT). The following applies: read-out: Ki (affinity); in vitro binding assays; ref [23]-[25]; cited from earlier work.
Series [6] addresses T1, SERT. The format is in vivo. In short, it runs like this: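 Rats under 1.5-2.5% isoflurane were scanned on a Philips Mosaic animal PET after tail-vein [18F]FPBM (37-51 MBq lesioned; 43-57 MBq normal controls). Dynamic acquisition ran 4 hrs: 5-min frames for 2 hrs, then 15-min frames. Lesioned rats were apomorphine-screened (0.05 mg/kg s.c.) and rescanned 7-20 days later. ROI time-activity points were summed per region; left-striatum change = ((R−CB)−(L−CB))/(R−CB)×100.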

Series [7] deals with T1, SERT. Description: quantitative in vitro autoradiography with [18F]FPBM on rat brain sections. The format is binding. The following applies: n = 3. Put shortly: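 Coronal 20 μm cryostat sections from left-lesioned (6-OHDA) male Sprague Dawley rat brains were preincubated for 20 min at room temperature in 50 mM Tris/120 mM NaCl, pH 7.4, then dried. They were incubated for 1 hr at room temperature in that buffer containing [18F]FPBM (166-178 Bq/μL), rinsed cold 2 × 45 min, and exposed to film for 24 hrs with calibration standards. % change = ((R − cerebellum) − (L − cerebellum))/(R − cerebellum) × 100, averaged over rostral-striatum sections.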

Chain of VMAT2 (Q01827 whole entry): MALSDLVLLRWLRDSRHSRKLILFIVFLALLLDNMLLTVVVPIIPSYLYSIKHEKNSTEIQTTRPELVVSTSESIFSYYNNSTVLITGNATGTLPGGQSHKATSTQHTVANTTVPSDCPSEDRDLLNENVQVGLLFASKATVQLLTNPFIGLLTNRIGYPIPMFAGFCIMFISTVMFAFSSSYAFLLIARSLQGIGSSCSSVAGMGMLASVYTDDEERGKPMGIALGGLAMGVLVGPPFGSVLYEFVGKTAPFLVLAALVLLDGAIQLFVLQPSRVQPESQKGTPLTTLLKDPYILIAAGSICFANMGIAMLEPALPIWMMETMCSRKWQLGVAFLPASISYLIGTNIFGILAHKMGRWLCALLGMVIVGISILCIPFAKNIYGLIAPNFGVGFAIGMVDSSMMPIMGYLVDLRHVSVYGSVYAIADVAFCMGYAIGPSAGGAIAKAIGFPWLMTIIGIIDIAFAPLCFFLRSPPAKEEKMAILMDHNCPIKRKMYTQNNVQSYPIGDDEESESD
T1 sequence (P31652 whole entry): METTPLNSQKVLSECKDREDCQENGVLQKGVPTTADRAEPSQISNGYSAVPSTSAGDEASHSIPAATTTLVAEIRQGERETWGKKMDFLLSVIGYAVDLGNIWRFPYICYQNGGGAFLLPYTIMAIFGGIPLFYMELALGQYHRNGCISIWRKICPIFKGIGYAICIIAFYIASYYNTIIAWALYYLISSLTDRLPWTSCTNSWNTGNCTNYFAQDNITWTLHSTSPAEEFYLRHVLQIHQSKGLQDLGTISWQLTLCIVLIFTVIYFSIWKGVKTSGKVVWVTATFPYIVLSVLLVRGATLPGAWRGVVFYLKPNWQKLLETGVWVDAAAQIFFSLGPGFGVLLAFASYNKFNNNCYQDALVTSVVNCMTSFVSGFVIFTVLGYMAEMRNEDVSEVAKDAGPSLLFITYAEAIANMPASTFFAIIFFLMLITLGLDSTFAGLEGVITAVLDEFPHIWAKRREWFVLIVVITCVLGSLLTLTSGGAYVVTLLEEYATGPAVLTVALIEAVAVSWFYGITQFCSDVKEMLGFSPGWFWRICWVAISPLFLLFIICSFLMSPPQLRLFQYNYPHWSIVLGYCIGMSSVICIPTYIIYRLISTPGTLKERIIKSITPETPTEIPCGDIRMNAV
Chain of dopamine transporter (DAT) (P23977 whole entry): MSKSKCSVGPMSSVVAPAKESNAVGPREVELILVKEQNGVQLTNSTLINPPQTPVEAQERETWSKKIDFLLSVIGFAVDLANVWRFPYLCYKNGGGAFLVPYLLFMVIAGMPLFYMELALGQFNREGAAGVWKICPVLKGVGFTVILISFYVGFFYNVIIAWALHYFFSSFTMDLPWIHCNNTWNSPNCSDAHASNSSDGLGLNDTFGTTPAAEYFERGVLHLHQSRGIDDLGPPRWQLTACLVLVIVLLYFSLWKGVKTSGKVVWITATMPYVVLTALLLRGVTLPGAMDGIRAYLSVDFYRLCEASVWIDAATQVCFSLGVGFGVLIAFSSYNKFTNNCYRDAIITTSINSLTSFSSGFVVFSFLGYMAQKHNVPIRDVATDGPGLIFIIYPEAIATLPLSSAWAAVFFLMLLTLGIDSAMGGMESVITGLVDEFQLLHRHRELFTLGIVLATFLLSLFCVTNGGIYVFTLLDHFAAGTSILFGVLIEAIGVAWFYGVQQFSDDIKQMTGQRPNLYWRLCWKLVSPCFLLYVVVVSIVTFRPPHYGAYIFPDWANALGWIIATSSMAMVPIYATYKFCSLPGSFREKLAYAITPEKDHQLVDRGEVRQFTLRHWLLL

Turning to `COC(=O)C1C(c2ccc(Cl)cc2)CC2CCC1N2CC=C[125I]` (stereo not drawn) [[^125I]IPT, N-(3′-[^125I]-iodopropen-2′-yl)-2-beta-carbomethoxy-3-beta-(4-chlorophenyl) tropane], the “percent change in binding in the left striatum (in vitro autoradiography)” value in series [1] (6-OHDA lesioned rat #1) is −66%; in series [1] (6-OHDA lesioned rat #2), −56%; in series [1] (6-OHDA lesioned rat #3) it was −81%.
Consider `COc1cc2c(cc1OCCCF)CCN1CC(CC(C)C)C(O)CC21` (single isomer, unassigned; (+)) [[^18F]AV-133, (+)-2-Hydroxy-3-isobutyl-9-(3-fluoropropoxy)-10-methoxy-1,2,3,4,6,7-hexahydro-11bH-benzo[a]quinolizine], for which the “percent binding change in the left striatum (PET)” value in series [2] (6-OHDA lesioned rat #1, n = 1) is listed as −87%; in series [2] (6-OHDA lesioned rat #2, n = 1), −72%; in series [2] (6-OHDA lesioned rat #3, n = 1), −91%.
With `CN(C)Cc1cc(OCCC[18F])ccc1Sc1ccccc1N` [[^18F]FPBM, 2-(2′-((dimethylamino)methyl)-4′-(3-[^18F]-fluoropropoxy)phenylthio)benzenamine], the “ratio vs. CB ± SD, cerebellum” value stood at 1.00 ± 0.34 in series [3] (PCA-treated rats) and 1.00 ± 0.33 in series [3] (control rats). Besides, the “ratio vs. CB ± SD, cortex” value was 1.93 ± 0.58 in series [3] (PCA-treated rats) and 3.39 ± 1.28 in series [3] (control rats). Moreover, the results for the “ratio vs. CB ± SD, hippocampus” value in series [3] (PCA-treated rats) and in series [3] (control rats) were 2.29 ± 0.56 and 3.09 ± 1.10, respectively. Also, the entries for the “ratio vs. CB ± SD, hypothalamus” value in series [3] (PCA-treated rats) and in series [3] (control rats) were 3.87 ± 0.88 and 4.61 ± 1.44, respectively. Also, the entries for the “ratio vs. CB ± SD, remainder” value in series [3] (PCA-treated rats) and in series [3] (control rats) were 2.27 ± 0.53 and 3.12 ± 1.12, respectively. For the same molecule, the “ratio vs. CB ± SD, striatum” value is on record as 2.90 ± 1.00 in series [3] (PCA-treated rats) and 3.70 ± 1.21 in series [3] (control rats). Also, the brain uptake in series [4] (2 min post-injection) is 0.99 % dose/g. Besides, in series [4] (120 min post-injection), the “target to non-target ratio” value is 7.7. The Ki in series [5] is 380 pM. Further, the “percent binding change in the left striatum (PET), individual scans” value in series [6] (6-OHDA lesioned rat #1, 10 days between scans) was −12% and −10%; in series [6] (6-OHDA lesioned rat #2, 20 days between scans), −1% and −7%; in series [6] (6-OHDA lesioned rat #3, 7 days between scans) it was −42% and −44%. Besides, the “average percent binding change in the left striatum (PET)” value in series [6] (6-OHDA lesioned rat #1, n = 2 scans) was −11%; in series [6] (6-OHDA lesioned rat #2, n = 2 scans), −4%; in series [6] (6-OHDA lesioned rat #3, n = 2 scans) it was −43%; in series [6] (normal control rats, n = 2 separate rats, left vs right striatum), “+0.5%”. Also, the “percent binding change in the left striatum (PET), individual rats” value in series [6] (normal control rats, individual values) is “+4.5% and −3.5%”. The “averaged percent binding reduction of the left rostral striatum brain sections (in vitro autoradiography)” value in series [7] (6-OHDA lesioned rat #1, rostral striatum sections) is −5.9%; in series [7] (6-OHDA lesioned rat #2, rostral striatum sections), “+2.3%”; in series [7] (6-OHDA lesioned rat #3, rostral striatum sections) it was −37.3%.
